In brackets after ≈: the same amount, converted by molar mass. Activity calls are given as the source filed them. No cut-off for these calls is given here.

For one experiment, the system named is Prunus dulcis. As to the kind of experiment: Inhibition of almond beta glucosidase at 10 uM.
The next experiment deals with Penicillium decumbens. Briefly: Inhibition of Penicillium decumbens alpha-rhamnosidase at 10 mM.
Experiment [1] is described as follows: Inhibition of Saccharomyces cerevisiae alpha glucosidase. An outline of the steps: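 Baker's yeast α-glucosidase (0.2 U/mL solution) in 0.2 M phosphate buffer pH 6.8 was preincubated with compound at 37 °C for 30 min. 2.5 mM p-nitrophenyl α-D-glucopyranoside solution was then added and the mixture incubated 5 min at 37 °C. The reaction was stopped with 0.1 M Na₂CO₃ and A405 read before and after reaction. Percent inhibition was taken against a buffer-only control, with acarbose as positive control, giving IC50 in mM ± SD.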

For the next experiment, the system named is Pseudomonas aeruginosa. Briefly: Antimicrobial activity against Pseudomonas aeruginosa by almar blue assay. It counts as functional. An outline of the steps:
(§1)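 Microplate Alamar Blue broth assay: bacteria at 2 × 10⁵ cfu/mL in MHB with 8% Alamar Blue; serial 2-fold compound dilutions in DMSO added (2 µL to 78 µL culture); ceftazidime reference; incubated at 32 °C until growth controls turned pink; fluorescence ex 530/em 590 nm; % inhibition, triplicate averaged; MIC50 and MIC90 interpolated from concentration–inhibition curves.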

Another experiment concerns Escherichia coli. Briefly: Antimicrobial activity against Escherichia coli by almar blue assay. It counts as functional. In a few lines: as §1
Another experiment relates to Staphylococcus aureus. As to the kind of experiment: Antimicrobial activity against Staphylococcus aureus by almar blue assay. The experiment is classed as functional. In a few lines:
as §1

The test system of another experiment is Proteus vulgaris. Briefly: Antimicrobial activity against Proteus vulgaris by almar blue assay. It counts as functional. In a few lines:
as §1

Regarding `C[C@H]1C[C@H](O)[C@@H](O)C[C@H]1O` (relative stereo) [AMPELOMIN C], the result in the experiment on Prunus dulcis and with Penicillium decumbens was inactive. Moreover, in experiment [1], half-maximal inhibition (IC50) required 6.12 mM.

On to `C[C@H]1O[C@H](O[C@H]2[C@H](O)[C@@H](O)[C@@H](O[C@H]3[C@H](O)[C@@H](O)C(O)O[C@@H]3CO)O[C@@H]2CO)[C@H](O)[C@@H](O)[C@@H]1N[C@H]1C=C(CO)[C@@H](O)[C@H](O)[C@H]1O` (stereo partly drawn) [ACARBOSE], for which 0.03 mM corresponded to half-maximal inhibition in experiment [1] (IC50).

Turning to `C[C@H]1C[C@@H](O)[C@@H](O)C[C@@H]1O` (relative stereo) [AMPELOMIN F], the result with Prunus dulcis and with Penicillium decumbens was inactive. Also, the IC50 in experiment [1] was above 10 mM.

`C[C@H]1C[C@H](O)[C@H](O)C[C@@H]1O` (relative stereo) [AMPELOMIN E]: the outcome in the experiment with Prunus dulcis and in the experiment with Penicillium decumbens was inactive. Also, the IC50 in experiment [1] turned out to be 5.93 mM.

Take `C[C@H]1C[C@H](O)[C@@H]2O[C@@H]2[C@H]1O` (relative stereo) [AMPELOMIN B]: the result in the experiment with Prunus dulcis and in the experiment on Penicillium decumbens was inactive. For the same molecule, in experiment [1], the IC50 was above 10 mM.

`C[C@H]1C[C@@H](O)C=CC1=O` [AMPELOMIN A]: the result in the experiment on Prunus dulcis and with Penicillium decumbens was inactive. In addition, the MIC50 was 63.5 µM (≈ 8.01 µg/mL) in the experiment on Pseudomonas aeruginosa, 89.9 µM (≈ 11.3 µg/mL) against Escherichia coli, 54.9 µM (≈ 6.93 µg/mL) with Staphylococcus aureus and 51.6 µM (≈ 6.51 µg/mL) against Proteus vulgaris. In addition, the MIC90 against Pseudomonas aeruginosa amounted to 1020 µM (≈ 128 µg/mL); in the experiment with Escherichia coli, 265 µM (≈ 33.4 µg/mL); against Staphylococcus aureus, 234 µM (≈ 29.5 µg/mL); against Proteus vulgaris, 202 µM (≈ 25.5 µg/mL). The molecule further displayed an IC50 in experiment [1] of 3.59 mM.

As to `Cc1cccc(O)c1C(=O)O[C@H]1[C@H](O)[C@@H](O)[C@@H](C)C[C@@H]1O` (relative stereo) [AMPELOMIN G], the result with Prunus dulcis and in the experiment with Penicillium decumbens was inactive. The molecule also gave an IC50 in experiment [1] of 1.74 mM.

`C[C@H]1C[C@H](O)[C@H](O)C[C@H]1O` (relative stereo) [AMPELOMIN D]: the outcome with Prunus dulcis and in the experiment on Penicillium decumbens was inactive. For the same molecule, in experiment [1], the IC50 was above 10 mM.

Turning to `CC(C)(O/N=C(\C(=O)N[C@@H]1C(=O)N2C(C(=O)[O-])=C(C[n+]3ccccc3)CS[C@H]12)c1csc(N)n1)C(=O)O` [CEFTAZIDIME], the MIC50 amounted to 0.73 µM (≈ 0.399 µg/mL) with Pseudomonas aeruginosa, 0.37 µM (≈ 0.202 µg/mL) in the experiment with Escherichia coli, 3.11 µM (≈ 1.7 µg/mL) with Staphylococcus aureus and 0.18 µM (≈ 0.0984 µg/mL) against Proteus vulgaris. Further, the MIC90 against Pseudomonas aeruginosa was determined as 3.94 µM (≈ 2.15 µg/mL); against Escherichia coli, 0.46 µM (≈ 0.251 µg/mL); in the experiment on Staphylococcus aureus it was 14.7 µM (≈ 8.01 µg/mL); with Proteus vulgaris it was 0.21 µM (≈ 0.115 µg/mL).
